Results of several laboratories.
Each line is one published result; the experiments were not run side by side.
Target: Mitogen-activated protein kinase kinase kinase 14 (MAP3K14, Homo sapiens, UniProt Q99558)

Cc1cnn2ncc(-c3ccnc(N(C)C)n3)c2c1  remaining binding (binding; 1 µM): 80%
O=C(NCC1CCOCC1)c1n[nH]cc1NC(=O)c1c(F)cccc1F  remaining binding (binding; competition with immobilised ligand; 1 µM): 79%
F[C@@H]1CCN(c2nccc(-c3cnn4ncccc34)n2)C1  remaining binding (binding; 1 µM): 100%
O=C(NCc1ncc(C(F)(F)F)cc1Cl)c1ccc2c(c1)C1(CCS(=O)(=O)CC1)[C@@H](C1CC1)N2S(=O)(=O)c1ccc(F)cc1  remaining binding (cell-free assay; competition with immobilised ligand; 1 µM): 71%
COc1cnc(Nc2cccc(S(N)(=O)=O)c2)nc1N1CCN(c2ccccc2)CC1  remaining binding (binding; competition with immobilised ligand; 1 µM): 96%
N[C@H]1CCN(c2nccc(-c3cnn4ncccc34)n2)C1  remaining binding (binding; competition with immobilised ligand; 1 µM): 100%
CN(C)C(=O)Cn1cc(-c2nc(C3(c4ccc(-c5cnc(N)nc5)cc4)CC3)no2)cn1  remaining binding (cell-free assay; competition with immobilised ligand; 1 µM): 83%
C=CC(=O)N1CCC(C(=O)NCC(=O)N2CCN(c3nc(-c4cnc(N)nc4C(F)F)nc(N4CCOCC4)n3)CC2)CC1  remaining binding (binding; competition with immobilised ligand; 1 µM): 89%
COc1ncc2cc3ccccc3nc2c1C#N  remaining binding (cell-free assay; competition with immobilised ligand; 5 µM): 76%
CNC(=O)[C@@H]1CC[C@@H](n2c(-c3ccc4cnccc4c3)nc3ccc(C(=O)NCc4cccc(C(N)=O)c4)cc32)C1  remaining binding (binding; competition with immobilised ligand; 1 µM): 100%
CN(C)c1ncc(F)c(-c2cnn3ncccc23)n1  remaining binding (binding; competition with immobilised ligand; 1 µM): 75%
C[C@@H](c1ccc(-n2cnc3c(N)ncnc32)cc1)N1CCc2nn(C)c(Cc3ccccc3)c2C1=O  remaining binding (binding; competition with immobilised ligand; 0.1 µM): 100%
CN1CCN(c2cnc3c(C4CCN(C(=O)c5ccc(OC(F)(F)F)cc5N)CC4)ncnc3c2)CC1  remaining binding (cell-free assay; competition with immobilised ligand; 1 µM): 100%
C[C@H]1CCN(c2nccc(-c3cnn4ncccc34)n2)C1  remaining binding (binding; competition with immobilised ligand; 1 µM): 82%
c1ccc(N2CCN(Cc3nc4ccccc4[nH]3)CC2)nc1  remaining binding (binding; competition with immobilised ligand; 1 µM): 94%
O=C(NCCCN1CCOCC1)c1ccc(Nc2ncc(Cl)c(-c3ccc(Cl)s3)n2)cc1  remaining binding (binding; competition with immobilised ligand; 1 µM): 49%
CCCCN(CCCC)C(=O)CN1C[C@@H](c2cc(OC)c3c(c2)OCO3)[C@H](C(=O)O)[C@H]1CC(C)(C)CCC  remaining binding (cell-free assay; competition with immobilised ligand; 1 µM): 100%
O=C(NCCCN1CCOCC1)c1ccc(Nc2nccc(-c3cc4ccccc4s3)n2)cc1  remaining binding (binding; competition with immobilised ligand; 1 µM): 87%
CC(=O)N1CCC(c2ccc(C(=O)NC(=N)N)cc2C(F)(F)F)CC1  remaining binding (cell-free assay; competition with immobilised ligand; 1 µM): 100%
CN(c1nccc(-c2cnn3ncccc23)n1)C1CC1  remaining binding (binding; 1 µM): 100%
